# Source: ChEMBL document CHEMBL3414459, “Phenolic thio- and selenosemicarbazones as multi-target drugs” (Eur J Med Chem, 2015)
# Active and inactive are the calls of the source. The calls are words filed in the database; no cut-off is given here.
# Assays:
# SW1573 = assay: Antiproliferative activity against human SW1573 cells after 48 hrs by sulforhodamine B assay; assay type: functional; settings: SW1573, 48 h
# In short: (§1)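 Exponentially growing cells trypsinized into penicillin/streptomycin medium, >97% viable by trypan blue. Seeded per well: 10,000 (A549, HBL-100, HeLa, SW1573), 15,000 (T-47D), 20,000 (WiDr). Treatment began day 1, DMSO stocks 40 mM, 0.25% DMSO as control, triplicate, 48 h. Cells fixed with cold TCA 60 min at 4 °C, SRB stained, OD492 read, medium background subtracted.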
# [1] = Antiproliferative activity against human HBL100 cells after 48 hrs by sulforhodamine B assay; assay type: functional; settings: HBL-100, 48 h; in short: as §1
# [2] = Antioxidant activity assessed as H2O2 scavenging activity at 100 uM incubated for 20 mins by phenol red based assay; assay type: physicochemical
# In short: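 Compound at 100 µM final, or DMSO control, in 0.1 M phosphate buffer pH 7.4 with H2O2 and 0.1 M NaCl, incubated in the dark at 37 °C for 20 min. Phenol red (0.2 mg/mL) and horseradish peroxidase (0.1 mg/mL) added, 15 min at 37 °C. NaOH added, 10 min at rt, A610 read. % reduction = (A_control − A_sample)/A_control × 100.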
# Saccharomyces bayanus [3] = assay: Un-competitive inhibition of baker's yeast alpha-glucosidase using p-nitrophenyl-alpha-D-glucopyranoside substrate assessed as reduction in p-nitrophenolate formation by Lineweaver-Burk plot
# In short: (§2)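 Same α-glucosidase conditions: pH 6.8 phosphate buffer, 25 °C, A400 for p-nitrophenolate, 5% DMSO. Done for inhibitors exceeding 50% inhibition at 500 µM. Rates measured at 5 substrate concentrations from 0.25 to 4.0 K_m, each at a fixed inhibitor concentration, using 2–3 inhibitor concentrations. Lineweaver–Burk double reciprocal plots gave the inhibition mode and constants K_ia (E) and K_ib (ES).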
# T47D = assay: Antiproliferative activity against human T47D cells after 48 hrs by sulforhodamine B assay; assay type: functional; in short: as §1
# WiDr = assay: Antiproliferative activity against human WiDr cells after 48 hrs by sulforhodamine B assay; assay type: functional; in short: as §1
# [4] = Antioxidant activity assessed as inhibition of the lipid peroxidation at 0.74 mM incubated for 24 hrs by ferric thiocyanate method; assay type: physicochemical; settings: 740 µM
# In short: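 Ferric thiocyanate method at 0.74 mM. 10.0 mM DMSO stock combined with methanolic linoleic acid in 0.2 M phosphate buffer pH 7.0. AAPH added, then 24 h at 50 °C in the dark; DMSO served as control. An aliquot was diluted in H2O–DMSO with NH4SCN and FeCl2 in HCl. After 3 min at rt, A546 read. % inhibition relative to control.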
# [5] = Pro-oxidant activity assessed as hydroxyl radical generation through deoxyribose degradation by measuring change in absorbance at 0.83 mM by TBARS based spectrophotometry; assay type: ADME; settings: 830 µM
# In short: (§3)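 Modified Halliwell deoxyribose assay with the compound at the stated concentration in 0.1 M phosphate buffer pH 7.4, with 2-deoxyribose, H2O2, and FeCl3 premixed with EDTA. Heated 1 h at 37 °C, then TBA in NaOH and trichloroacetic acid added and heated 15 min at 100 °C. Cooled, A532 read; DMSO as control. Repeated without deoxyribose to account for TBARS interference.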
# [6] = Antioxidant activity assessed as DPPH free radical scavenging activity incubated for 30 mins; assay type: physicochemical
# In short: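 DPPH in HPLC-grade solvent mixed with compound in DMSO at 7 concentrations, or with DMSO alone as control. Kept in the dark at rt for 30 min, then A515 read against a blank. % DPPH remaining = A_sample/A_control × 100, plotted against concentration; EC50 taken from the straight line. Triplicate.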
# HeLa = assay: Antiproliferative activity against human HeLa cells after 48 hrs by sulforhodamine B assay; assay type: functional; in short: as §1
# A549 = assay: Antiproliferative activity against human A549 cells after 48 hrs by sulforhodamine B assay; assay type: functional; settings: A549, 48 h; in short: as §1
# [7] = Inhibition of baker's yeast alpha-glucosidase using p-nitrophenyl-alpha-D-glucopyranoside substrate assessed as reduction in p-nitrophenolate formation at 500 uM; settings: Saccharomyces bayanus
# In short: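 α-Glucosidase in 0.1 M phosphate buffer pH 6.8 with p-nitrophenyl-α-D-glucopyranoside at K_M (250 µM; K_M 0.25 mM). Inhibitor at 500 µM final or DMSO, DMSO 5% v/v.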
# [8] = Inhibition of baker's yeast alpha-glucosidase using p-nitrophenyl-alpha-D-glucopyranoside substrate assessed as inhibition constant for enzyme-substrate-compound binding by measuring reduction in p-nitrophenolate formation; in short: as §2
# [9] = Inhibition of baker's yeast alpha-glucosidase using p-nitrophenyl-alpha-D-glucopyranoside substrate assessed as inhibition constant for enzyme-compound binding by measuring reduction in p-nitrophenolate formation; design: species or system Saccharomyces cerevisiae; in short: as §2
# [10] = Mixed inhibition of baker's yeast alpha-glucosidase using p-nitrophenyl-alpha-D-glucopyranoside substrate assessed as reduction in p-nitrophenolate formation by Lineweaver-Burk plot; settings: Saccharomyces bayanus; in short: as §2
# [11] = Potency index, ratio of IC50 for hydroxytyrosol to IC50 for test compound for antioxidant activity assessed as DPPH free radical scavenging activity incubated for 30 mins
# Saccharomyces bayanus [12] = assay: Non-competitive inhibition of baker's yeast alpha-glucosidase using p-nitrophenyl-alpha-D-glucopyranoside substrate assessed as reduction in p-nitrophenolate formation by Lineweaver-Burk plot; in short: as §2
# Saccharomyces bayanus [13] = assay: Potency index, ratio of Ki for acarbose to Ki for compound against baker's yeast alpha-glucosidase using p-nitrophenyl-alpha-D-glucopyranoside substrate assessed as reduction in p-nitrophenolate formation
# [14] = Inhibition of baker's yeast alpha-glucosidase using p-nitrophenyl-alpha-D-glucopyranoside substrate assessed as reduction in p-nitrophenolate formation
# In short: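 Run in 0.1 M phosphate buffer, pH 6.8, with 5% (v/v) DMSO. […] Enzyme started the reaction at 25 °C, and p-nitrophenolate was followed at 400 nm. Percent inhibition came from rates with and without inhibitor. Where inhibition exceeded 50%, Ki and mode were derived by Lineweaver–Burk, using substrate 0.25–4.0 Km and 2–3 fixed inhibitor concentrations.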
# [15] = Pro-oxidant activity assessed as hydroxyl radical generation through deoxyribose degradation by measuring change in absorbance at 0.083 mM by TBARS based spectrophotometry; assay type: ADME; settings: 83 µM; in short: as §3
# [16] = Pro-oxidant activity assessed as hydroxyl radical generation through deoxyribose degradation by measuring change in absorbance at 0.42 mM by TBARS based spectrophotometry; assay type: ADME; settings: 420 µM; in short: as §3
# [17] = Pro-oxidant activity assessed as hydroxyl radical generation through deoxyribose degradation by measuring change in absorbance at 0.17 mM by TBARS based spectrophotometry; assay type: ADME; settings: 170 µM; in short: as §3
Structure (SMILES),GI50 (SW1573) [µM],GI50 [1] [µM],inhibition (INH) [2],GI50 (T47D) [µM],GI50 (WiDr) [µM],inhibition (INH) [4],Activity [5],EC50 [6] [µM],GI50 (HeLa) [µM],GI50 (A549) [µM],inhibition [7],Ki [8] [µM],Ki [9] [µM],inhibition [10],Ratio IC50 [11],other results
Oc1ccc(/C=N/NC(=S)Nc2ccccc2)cc1,35,43,79.5%,88,61,5.5%,0.094,90.1,42,34,52%,213,,,,inhibition (Saccharomyces bayanus [3]): Active
Oc1cc(/C=N/NC(=[Se])Nc2cccc3ccccc23)cc(O)c1O,2.9,2.4,38.1%,2.7,3.6,24.3%,0.067,8.87,2.3,1.7,98%,70.3,154,Active,,
Oc1ccc(/C=N/NC(=[Se])Nc2ccccc2)cc1O,5.8,3.8,69%,3.7,3.2,66.5%,0.097,8.77,3.3,2.6,81%,,201,,< 3,inhibition (Saccharomyces bayanus [12]): Active
O=Cc1ccc(O)cc1 [4-HYDROXYBENZALDEHYDE],> 100,> 100,Not Active,> 100,> 100,Not Active,,> 250,> 100,> 100,inactive,,,,,
Oc1cc(O)c(/C=N/NC(=S)Nc2ccccc2)cc1O,30,29,Not Active,10,30,56.8%,0.067,13.9,19,1.2,100%,,9.6,,,inhibition (Saccharomyces bayanus [12]): Active; Ratio Ki (Saccharomyces bayanus [13]): 8
O=Cc1cc(O)c(O)cc1O,> 100,> 100,80.3%,> 100,> 100,56.1%,,5.97,> 100,> 100,inactive,,,,,
O=c1[nH]cc(F)c(=O)[nH]1 [FLUOROURACIL],4.3,5.5,,47,49,,,,15,,,,,,,
C[C@H]1O[C@H](O[C@H]2[C@H](O)[C@@H](O)[C@@H](O[C@H]3[C@H](O)[C@@H](O)C(O)O[C@@H]3CO)O[C@@H]2CO)[C@H](O)[C@@H](O)[C@@H]1N[C@H]1C=C(CO)[C@@H](O)[C@H](O)[C@H]1O (some centres undefined) [ACARBOSE],,,,,,,,,,,,,,,,Ki [14]: 77.9 µM
Oc1ccc(/C=N/NC(=S)Nc2ccccc2)cc1O,24,35,79.3%,25,27,72%,,9.27,7,1.6,68%,134,708,Active,< 3,
Oc1cc(/C=N/NC(=[Se])Nc2ccccc2)cc(O)c1O,3.9,2,64%,2.9,3.7,65.7%,,4.87,2.1,1.5,95%,78.4,30.3,Active,< 3,
NNC(=[Se])Nc1cccc2ccccc12,,,56.9%,,,21.9%,0.064,6.65,,,14%,,,,< 3,
Oc1ccc(/C=N/NC(=[Se])Nc2cccc3ccccc23)cc1O,3.2,2.6,46.3%,2.5,2.8,72%,0.079,18.2,2.2,1.1,95%,69.8,57.8,Active,,Activity [15]: 0.097; Activity [16]: 0.041; Activity [17]: 0.037
OCCc1ccc(O)c(O)c1 [HYDROXYTYROSOL],,,,,,,,13.8,,,,,,,,
O=Cc1ccc(O)c(O)c1 [PROTOCATECHUALDEHYDE],54,> 100,78.3%,> 100,> 100,35.7%,,6.57,49,42,inactive,,,,,
O=Cc1cc(O)c(O)c(O)c1,38,72,79.1%,43,39,Not Active,,15.3,16,7.3,inactive,,,,,
Oc1ccc(/C=N/NC(=[Se])Nc2ccccc2)cc1,19,13,72.5%,7.2,16,31%,0.087,27.8,3.7,1.4,62%,,336,,,inhibition (Saccharomyces bayanus [12]): Active
Oc1cc(/C=N/NC(=S)Nc2ccccc2)cc(O)c1O,49,71,80%,61,> 100,59.9%,,7,32,9.3,70%,86.2,297,Active,< 3,
Oc1cc(O)c(/C=N/NC(=[Se])Nc2cccc3ccccc23)cc1O,5,4,4.5%,3.5,5.2,43%,,10.7,3,1.7,95%,76.8,33,Active,< 3,
